Results published in PMC8240349 (Journal of Traditional and Complementary Medicine, 2021).
Like-named read-outs stand apart in the source and are kept apart here. Marks after values point to notes of the source that are not given here.

What was measured:
[1] = type: in vivo, human; settings: for AUC0-t / AUC0-∞ / CL/F / MRT / Vz/F / t1/2z / tmax / λ / Cmax: median (range)
Outline: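 Healthy Thai adults took oral 1,000 mg AL extract capsules with 200 ml water, either once (group 1) or daily for 21 days (group 2), with 20 active recipients per group. Plasma atractylodin was measured by reversed-phase C18 HPLC (UV 340 nm, acetonitrile:water 70:30, 25 °C; LOQ 2.5 ng/ml). Cmax was read from observed data. t1/2z came from log-linear regression of at least the last three points. MRT was AUMC0-∞/AUC0-∞.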

[2] = type: in vivo, human; settings: for AUC0-∞ / CL/F / Cmax / K01 / Vz/F / k10 / t1/2a / t1/2z / tlag / tmax / K10: median (range)
[3] = rats, cited from earlier work
[4] = test system: CCA; settings: cited from earlier work
[5] = cited from earlier work
[6] = group 1, single 1,000 mg AL, all
[7] = group 1, single 1,000 mg AL, female
[8] = group 1, single 1,000 mg AL, male
[9] = group 2, daily 1,000 mg AL, day 1, all
[10] = group 2, daily 1,000 mg AL, day 1, female
[11] = group 2, daily 1,000 mg AL, day 1, male
[12] = group 2, daily 1,000 mg AL, day 21, all
[13] = group 2, daily 1,000 mg AL, day 21, female
[14] = group 2, daily 1,000 mg AL, day 21, male
[15] = intravenous 2 mg/kg body weight atractylodin
[16] = oral 30 g/kg body weight A. rhizoma
[17] = oral 40 g/kg body weight crude A. rhizoma
[18] = oral 40 g/kg body weight processed A. rhizoma

## C/C=C/C#CC#C/C=C/c1ccco1 [atractylodin]
[1]; all participants, both groups
  plasma atractylodin after 6 h: undetectable
[1]; both groups, model-independent analysis
  observed Cmax, range: 0.0071 to 0.1527 µg/mL
[1]; [6]
  AUC0-t: 118.27 (72.47–169.90) ng.h/ml
  AUC0-∞: 123.70 (75.13–176.96) ng.h/ml
  CL/F: 6.68 (4.46–13.70) l/kg/h
  MRT: 2.42 (1.74–3.11) h
  Vz/F: 11.45 (7.06–20.17) l/kg
  t1/2z: 1.13 (0.78–1.48) h
  tmax: 1 (0.75–1.5) h
  λ: 0.62 (0.47–0.89) /h
[1]; [7]
  AUC0-t: 122.67 (72.47–192.85) ng.h/ml
  AUC0-∞: 128.13 (75.13–199.88) ng.h/ml
  CL/F: 6.87 (4.48–13.70) l/kg/h
  Cmax: 58.65 (42.50–96.80) ng/ml
  MRT: 2.21 (1.70–3.74) h
  Vz/F: 12.11 (6.62–20.17) l/kg
  t1/2z: 1.18 (0.72–2.19) h
  tmax: 1.0 (0.75–1.0) h
  λ: 0.71 (0.37–0.92) /h
[1]; [8]
  AUC0-t: 142.14 (83.48–199.75) ng.h/ml
  AUC0-∞: 146.88 (86.09–226.53) ng.h/ml
  CL/F: 6.29 (2.80–8.92) l/kg/h
  Cmax: 59.20 (41.80.50–99.30) ng/ml
  MRT: 2.42 (1.71–2.94) h
  Vz/F: 11.49 (8.35–56.42) ^a l/kg
  t1/2z: 1.23 (0.13–2.77) h
  tmax: 1.0 (0.75–2.0) h
  λ: 0.85 (0.29–1.10) /h
[1]; group 1, single 1,000 mg AL, 10 participants
  participants with atractylodin detected at 0.25 h: 50%
[1]; [9]
  AUC0-t: 93.06 (12.13–276.28) ng.h/ml
  AUC0-∞: 112.2 (20.11–306.76) ng.h/ml
  CL/F: 7.33 (2.87–33.43) l/kg/h
  Cmax: 47.10 (7.10–129.90) ng/ml
  MRT: 2.60 (1.58–5.17) h
  Vz/F: 12.75 (4.44–61.56) l/kg
  t1/2z: 1.16 (0.63–3.75) h
  tmax: 1.0 (0.5–2.0) h
  λ: 0.60 (0.19–1.11) /h
[1]; [10]
  AUC0-t: 99.67 (42.88–276.28) ng.h/ml
  AUC0-∞: 139.56 (70.21–248.22) ng.h/ml
  CL/F: 6.43 (2.87–15.00) l/kg/h
  Cmax: 54.35 (16.10–129.90) ng/ml
  MRT: 2.66 (1.70–3.99) h
  Vz/F: 11.97 (4.44–37.88) l/kg
  t1/2z: 1.36 (0.85–1.75) h
  λ: 0.52 (0.40–0.82) /h
[1]; [11]
  AUC0-t: 82.88 (12.13–181.08) ng.h/ml
  AUC0-∞: 92.40 (20.11–210.23) ng.h/ml
  CL/F: 8.38 (3.77–33.43) l/kg/h
  Cmax: 41.90 (7.10–67.20) ng/ml
  MRT: 2.47 (1.58–5.17) h
  Vz/F: 13.96 (6.73–61.56) l/kg
  t1/2z: 1.09 (0.63–3.75) h
  tmax: 1.0 (1.0–2.0) h
  λ: 0.64 (0.19–1.11) /h
[1]; group 2, daily 1,000 mg AL, day 1, 17 participants
  participants with atractylodin detected at 0.5 h: 85%
[1]; [12]
  AUC0-t: 106.67 (40.42–259.81) ng.h/ml
  AUC0-∞: 117.75 (48.73-269-21) ng.h/ml
  CL/F: 6.80 (2.95–14.82) l/kg/h
  Cmax: 46.95 (20.10–152.70) ng/ml
  MRT: 2.64 (1.58–4.54) h
  Vz/F: 12.85 (3.58–31.55) l/kg
  t1/2z: 1.14 (0.80–2.17) h
  tmax: 1.0 (0.5–2.0) h
  λ: 0.61 (0.32–0.87) /h
[1]; [13]
  AUC0-t: 118.05 (42.97–212.09) ng.h/ml
  AUC0-∞: 145.54 (67.49–232.33) ng.h/ml
  CL/F: 5.93 (3.79–11.38) l/kg/h
  Cmax: 52.55 (20.10–152.70) ng/ml
  MRT: 2.61 (1.58–4.54) h
  Vz/F: 12.12 (5.11–31.55) l/kg
  t1/2z: 1.28 (0.80–2.17) h
  tmax: 1.0 (0.5–2.0) h
  λ: 0.54 (0.32–0.87) /h
[1]; [14]
  AUC0-t: 75.38 (40.42–259.81) ng.h/ml
  AUC0-∞: 91.67 (48.73-269-21) ng.h/ml
  CL/F: 7.90 (2.95–14.82) l/kg/h
  Cmax: 44.0 (22.0–107.0) ng/ml
  MRT: 2.64 (1.95–3.08) h
  Vz/F: 13.79 (3.58–22.13) l/kg
  t1/2z: 1.08 (0.84–1.65) h
  tmax: 1.0 (1.0–2.0) h
  λ: 0.64 (0.42–0.82) /h
[1]; group 2, daily 1,000 mg AL, day 21, 19 participants
  participants with atractylodin detected at 0.5 h: 95%
[1]; group 2, daily 1,000 mg AL, range
  plasma atractylodin level at 4 h: 2.5 to 18.2 ng/mL
[1]; human plasma, multiple oral dosing for 21 days
  accumulation after multiple oral dosing: no accumulation
[1]; most participants
  time by which atractylodin was cleared in plasma: ≤ 4 h
[2]; [6]
  AUC0-∞: 105.07 (65.93–168.90) ng.h/ml
  CL/F: 7.28 (4.78–15.62) l/kg/h
  Cmax: 29.1 (17.1–42.51) ng/ml
  K01: 0.68 (0.43–1.00) /h
  Vz/F: 10.18 (6.85–19.53) L/kg
  k10: 0.71 (0.44–1.71) /h
  t1/2a: 0.97 (0.41–1.58) h
  t1/2z: 0.88 (0.37–1.74) h
  tlag: 0.13 (0.0–0.5) h
  tmax: 1.41 (0.94–2.3) h
[2]; [7]
  AUC0-∞: 108.19 (65.93–186.59) ng.h/ml
  CL/F: 8.06 (4.80–15.62) l/kg/h
  Cmax: 31.04 (19.29–49.21) ng/ml
  K01: 0.75 (0.59–1.48) /h
  K10: 0.76 (0.59–1.16) /h
  Vz/F: 11.81 (5.65–19.53) l/kg
  t1/2a: 0.92 (0.47–1.19) h
  t1/2z: 0.92 (0.47–1.19) h
  tlag: 0.0 (0.0–0.25) h
  tmax: 1.33 (0.89–1.70) h
[2]; [8]
  AUC0-∞: 118.85 (74.25–189.98) ng.h/ml
  CL/F: 6.35 (3.34–10.33) l/kg/h
  Cmax: 31.05 (17.86–51.36) ng/ml
  K01: 0.68 (0.44–0.95) /h
  K10: 0.67 (0.43–0.96) /h
  Vz/F: 8.41 (5.14–18.70) l/kg
  t1/2a: 1.02 (0.73–1.58) h
  t1/2z: 1.02 (0.73–1.57) h
  tlag: 0.25 (0–0.5) h
  tmax: 1.48 (1.05–2.29) h
[2]; [9]
  AUC0-∞: 103.7 (16.5–315.4) ng.h/ml
  CL/F: 8.11 (2.73–40.75) l/kg/h
  Cmax: 32.11 (4.9–117.8) ng/ml
  K01: 0.83 (0.43–22.67) /h
  Vz/F: 12.74 (2.687–47.03) L/kg
  k10: 0.71 (0.43–1.25) /h
  t1/2a: 0.84 (0.03–1.63) h
  t1/2z: 0.84 (0.03–1.63) h
  tlag: 0 (0–0.5) h
  tmax: 1.18 (0.17–2.34) h
[2]; [10]
  AUC0-∞: 130.62 (52.04–315.40) ng.h/ml
  CL/F: 6.50 (2.73–14.76) l/kg/h
  Cmax: 42.26 (8.41–117.80) ng/ml
  K01: 0.96 (0.43–22.67) /h
  K10: 0.63 (0.43–1.19) /h
  Vz/F: 10.09 (2.68–33.56) l/kg
  t1/2a: 0.73 (0.03–1.63) h
  t1/2z: 0.73 (0.03–1.63) h
  tmax: 1.11 (0.17–2.34) h
[2]; [11]
  AUC0-∞: 91.88 (16.5–109.93) ^b ng.h/ml
  CL/F: 8.75 (5.8–40.75) l/kg/h
  Cmax: 23.77 (4.97–49.75) ^a ng/ml
  K01: 0.78 (0.57–1.89) /h
  K10: 0.72 (0.24–1.25) /h
  Vz/F: 15.52 (6.43–47.03) l/kg
  t1/2a: 0.89 (0.37–1.21) h
  t1/2z: 0.89 (0.37–1.21) h
  tlag: 0.0 (0.0–0.5) h
  tmax: 1.25 (0.81–1.73) h
[2]; [12]
  AUC0-∞: 123.18 (49.22–419.61) ng.h/ml
  CL/F: 7.10 (1.83–14.67) l/kg/h
  Cmax: 31.84 (9.38–97.64) ng/ml
  K01: 0.74 (0.10–1.92) /h
  Vz/F: 9.66 (0.47–26.32) L/kg
  k10: 0.73 (0.11–15.31) /h
  t1/2a: 0.94 (0.36–6.61) h
  t1/2z: 0.94 (0.05–6.49) h
  tlag: 0 (0–0.5) h
  tmax: 1.32 (0.24–9.44) h
[2]; [13]
  AUC0-∞: 144.4 (69.1–420.3) ng.h/ml
  CL/F: 5.91 (1.83–11.11) l/kg/h
  Cmax: 39.49 (11.40–91.24) ng/ml
  K01: 0.72 (0.11–1.92) /h
  K10: 0.74 (0.11–15.31) /h
  Vz/F: 8.18 (0.47–25.06) l/kg
  t1/2a: 0.97 (0.36–6.61) h
  t1/2z: 0.94 (0.05–6.49) h
  tlag: 0 (0–0.5) h
  tmax: 1.36 (0.24–9.45) h
[2]; [14]
  AUC0-∞: 87.18 (49.22–292.77) ^c ng.h/ml
  CL/F: 8.16 (2.70–14.67) ^d l/kg/h
  Cmax: 26.03 (9.39–97.64) ng/ml
  K01: 0.83 (0.52–1.57) /h
  K10: 0.71 (0.42–0.99) /h
  Vz/F: 13.32 (3.05–26.32) l/kg
  t1/2a: 0.84 (0.44–1.34) h
  t1/2z: 0.99 (0.70–1.67) h
  tlag: 0 (0.0–0.0) h
  tmax: 1.24 (1.0–1.94) h
[2]; in vivo
  Cmax by model-dependent analysis compared with model-independent analysis: 60–70%
[3]; [15]
  central volume of distribution (Vc): 31.7 L/kg
  t1/2: 3.3 h
  total clearance (CL): 6.59 L/h/kg
[3]; [16]
  mean maximum plasma concentration (Cmax): 1,930 ng/ml
  terminal elimination half-life (t1/2): 8 h
  time to Cmax (tmax): 2.25 h
[3]; [17]
  CL/F: 6.67 L/h/kg
  mean Cmax: 625 ng/mL
  mean residence time (MRT): 4.8 h
  t1/2z: 2.38 h
  time of Cmax: 2.2 h
[3]; [18]
  CL/F: 2.56 L/h/kg
  MRT: 7.06 h
  mean Cmax: 2,299 ng/ml
  t1/2z: 5.13 h
  tmax: 0.33 h
[4]; bioassay-guided activity
  IC50, anti-CCA activity: 20 to 25 mg/L
[5]
  water solubility: low water solubility

## CC1=CCC[C@H](C)[C@@]12CC[C@@H](C(C)(C)O)C2 [hinesol]
[4]
  activity (anti-CCA): weak activity
